The record followed here is ChEMBL document CHEMBL3784950, “Higginsianins A and B, Two Diterpenoid α-Pyrones Produced by Colletotrichum higginsianum, with in Vitro Cytostatic Activity” (J Nat Prod, 2016).

The nature of data set [1]: (§1) Antiproliferative activity against human Hs683 cells assessed as cell viability after 72 hrs by MTT assay. The data set is classed as functional, cell-based. The conditions noted are these: Hs 683, 72 h. In a few lines: (§2)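 Cells cultured 72 h with compound; MTT conversion to formazan read by spectrophotometry as a measure of metabolically active cells. IC50 is the concentration that reduces growth by 50% relative to control optical density. Six replicates per condition; one or two independent sextuplicate experiments.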
(In general: Formazan colour is commonly taken as a measure of viable cells.)

The nature of data set [2]: (§3) Antiproliferative activity against human U373 cells assessed as cell viability after 72 hrs by MTT assay. The format is functional, cell-based, U-373MG ATCC. The conditions noted are these: U373 MG. In a few lines:
as §2

A further data set has as its system A549. Put plainly: Antiproliferative activity against human A549 cells assessed as cell viability after 72 hrs by MTT assay. The data set is classed as functional, cell-based. The conditions noted are these: for IC50: A549, 72 h. Put shortly: as §2
In a further data set the test system is MCF7. The experiment in a line: Antiproliferative activity against human MCF7 cells assessed as cell viability after 72 hrs by MTT assay. The format is functional, cell-based. The conditions noted are these: for IC50: MCF7, 72 h. Put shortly: as §2
In a further data set the test system is SK-MEL-28. Put plainly: Antiproliferative activity against human SK-MEL-28 cells assessed as cell viability after 72 hrs by MTT assay. The data set is classed as functional, cell-based. The conditions noted are these: for IC50: SK-MEL-28, 72 h. Put shortly: as §2
Data set [3] in a line: (§4) Antiproliferative activity against mouse B16F10 cells assessed as cell viability after 72 hrs by MTT assay. The conditions noted are these: B16-F10, 72 h. The data set is classed as functional, cell-based. In a few lines:
as §2

Data set [4] deals with Hs 683. Described as §1. The data set is classed as functional, cell-based. In a few lines: as §2
Another data set deals with U-373MG ATCC. The data set is described as §3. The format is functional, cell-based. In a few lines:
as §2

A further data set relates to B16-F10. The data set is described as §4. The data set is classed as functional, cell-based. Put shortly:
as §2

In data set [5] the test system is Hs 683. The experiment in a line: Cytostatic activity against human Hs683 cells assessed as morphological changes at 1 uM after 48 hrs by phase contrast microscopic analysis. The format is functional, cell-based. Put shortly: (§5)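 Phase-contrast microscopy of Hs683 glioma cells treated at 1 versus 50 μM, judging cytostatic versus cytotoxic morphology.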
The test system of data set [6] is Hs 683. Put plainly: Cytotoxicity against human Hs683 cells assessed as morphological changes at 50 uM after 48 hrs by phase contrast microscopic analysis. The data set is classed as functional, cell-based. Put shortly: as §5
Data set [7] is described as follows: Antiproliferative activity against human Hs683 cells assessed as growth inhibition at 1 uM after 72 hrs by quantitative video microscopic analysis relative to control. The conditions noted are these: Hs 683, 72 h, read-out: GI. The format is functional. In a few lines:
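Hs683 cells filmed by computer-assisted phase-contrast microscopy at 1 μM and 40 μM versus control. Global growth is the cell count on the last image divided by that on the first, taken at 24, 48 and 72 h. The GGR index is treated global growth divided by control global growth. Run once in duplicate; mean ± SEM.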

A short description of data set [8]: Stability in human Hs683 cells assessed as photosensitivity at 1 to 40 uM by quantitative video microscopic analysis. The conditions noted are these: hs 683, 40 µM. The format is ADME, cell-based.
Data set [9] is described as follows: Stability in human Hs683 cells assessed as photoactivity at 1 to 40 uM by quantitative video microscopic analysis. The data set is classed as ADME, cell-based. The conditions noted are these: hs 683, 40 µM.

Active and inactive are the calls of the source. The calls are words filed in the database; no cut-off is given here.

For `C=C1CC[C@H]2[C@](C)(CCC=C(C)C)[C@H](O)CC[C@]2(C)[C@@H]1Cc1c(O)c(C)c(C)oc1=O`, the IC50 – broadly, the point on the concentration scale where inhibition reaches its midpoint – stood at 2 µM in [1]; 84 µM in [2]; 29 µM in the data set with A549; 2 µM in the data set with MCF7; 88 µM in the data set with SK-MEL-28; 3 µM in data set [3].

As to `C=C1CC[C@@H]2[C@](C)(CC[C@H]3O[C@H](C=C(C)C)C[C@@]23C)[C@@H]1Cc1c(OC)c(C)c(C)oc1=O`, the IC50 in data set [1] is 0.4 µM; in the data set with A549, 16 µM; with MCF7 it was 38 µM; with SK-MEL-28, 48 µM; in data set [3] it was 1 µM.

With `C=C1CC[C@@H]2[C@](C)(CC[C@H]3O[C@H](C=C(C)C)C[C@@]23C)[C@@H]1Cc1c(OC(C)=O)c(C)c(C)oc1=O`, the IC50 was found to be 1 µM in [1]; 47 µM in the data set on A549; 41 µM with MCF7; 84 µM in the data set with SK-MEL-28; 2 µM in data set [3].

On to `C=C1CC[C@H]2[C@]3(C)C[C@@H](C=C(C)C)O[C@H]3CC[C@]2(C)[C@@H]1Cc1c(O)c(C)c(C)oc1=O`, for which the result in the data set with Hs 683 [4], in the data set on U-373MG ATCC, in the data set with A549, in the data set on MCF7, in the data set on SK-MEL-28 and in the data set on B16-F10 was inactive.

Consider `C=C1CC[C@@H]2[C@](C)(CC[C@H]3O[C@H](C=C(C)C)C[C@@]23C)[C@@H]1Cc1c(O)c(C)c(C)oc1=O`, for which the IC50 came to 1 µM in data set [1]; 63 µM in data set [2]; 33 µM with A549; 19 µM in the data set with MCF7; 73 µM in the data set on SK-MEL-28; 1 µM in [3]. Besides, the result with Hs 683 [5] and in the data set on Hs 683 [6] was Active. The inhibition of growth at 1 µM in data set [7] came to 50%. Moreover, the Stability entry in data set [8] and in data set [9] was “Stable” throughout.

Turning to `C=C1CC[C@@H]2[C@](C)(CC[C@H]3CO[C@H](C=C(C)C)C[C@]32C)[C@@H]1Cc1c(O)c(C)c(C)oc1=O`, the concentration for half-maximal inhibition (IC50) in data set [1] was 49 µM; in the data set on A549 it was 35 µM; with MCF7, 24 µM; in the data set on SK-MEL-28, 51 µM; in data set [3] it was 25 µM.

Take `C=C1CC[C@@H]2[C@](C)(CC[C@H](O)[C@@]2(C)CCC=C(C)C)[C@@H]1Cc1c(O)c(C)c(C)oc1=O`: the outcome in the data set with Hs 683 [4], in the data set on U-373MG ATCC, with A549, in the data set on MCF7, with SK-MEL-28 and with B16-F10 was inactive.
